Consider three molecules from ChEMBL document CHEMBL1909548, “Ligustrazine derivatives. Part 5: design, synthesis and biological evaluation of novel ligustrazinyloxy-cinnamic acid derivatives as potent cardiovascular agents” (Eur J Med Chem, 2011).

The nature of assay [1]: Antiplatelet activity in rabbit platelet rich plasma assessed as inhibition rate of ADP-induced platelet aggregation at 200 uM after 5 mins by aggregometry. Type of assay: functional. The note with it: Oryctolagus cuniculus. An outline of the steps:
(§1)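 Rabbit platelet-rich plasma obtained by centrifuging blood at 1000 rpm for 5 min. Platelet-poor plasma (3000 rpm, 15 min) served as the reference. Platelets were adjusted to 3×10¹¹/L. PRP was mixed with compound at final levels 400, 200, 100 or 50 and incubated at 37 °C for 5 min before aggregation was read. IC50 was derived by linear regression.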

Assay [2] can be described thus: Antiplatelet activity in rabbit platelet rich plasma assessed as inhibition rate of ADP-induced platelet aggregation at 100 uM after 5 mins by aggregometry. In kind it is functional. The note with it: Oryctolagus cuniculus. The gist of the method: as §1
Assay [3] is described as follows: Antiplatelet activity in rabbit platelet rich plasma assessed as inhibition rate of ADP-induced platelet aggregation at 50 uM after 5 mins by aggregometry. In kind it is functional. The note with it: Oryctolagus cuniculus. The gist of the method: as §1
Assay [4] in a line: Antiplatelet activity in rabbit platelet rich plasma assessed as inhibition of ADP-induced platelet aggregation after 5 mins by aggregometry. In kind it is functional. The note with it: Oryctolagus cuniculus. An outline of the steps:
as §1

Assay [5] relates to ECV-304. The assay can be described thus: Protection against H2O2-induced toxicity in human ECV304 cells assessed as proliferation rate at 100 uM pretreated for 24 hrs before H2O2 challenge measured after 12 hrs by MTT assay. Type of assay: functional. The note with it: read-out: Activity. An outline of the steps:
(§2)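 ECV-304 cells were seeded at 6×10³/well and grown to confluence. Cells were pretreated 24 h with compound in DMSO (final ≤0.05%), then given H2O2 (150) for 12 h at 37 °C, 5% CO2. MTT (5 mg/mL) was added for 4 h, formazan dissolved in DMSO, and A570 read. Proliferation rate = [OD(compd)−OD(H2O2)]/[OD(control)−OD(H2O2)]×100%. EC50 was calculated from proliferation rates by formula.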

Assay [6] has as its system ECV-304. The assay can be described thus: Protection against H2O2-induced toxicity in human ECV304 cells assessed as proliferation rate at 50 uM pretreated for 24 hrs before H2O2 challenge measured after 12 hrs by MTT assay. In kind it is functional. The note with it: read-out: Activity. The gist of the method: as §2
In general terms: Tetrazolium dyes change colour on reduction, which living cells bring about.

Assay [7] deals with ECV-304. The assay can be described thus: Protection against H2O2-induced toxicity in human ECV304 cells assessed as proliferation rate at 25 uM pretreated for 24 hrs before H2O2 challenge measured after 12 hrs by MTT assay. Type of assay: functional. The note with it: read-out: Activity. The gist of the method:
as §2

Assay [8] has as its system ECV-304. The experiment in a line: Protection against H2O2-induced toxicity in human ECV304 cells assessed as proliferation rate at 12.5 uM pretreated for 24 hrs before H2O2 challenge measured after 12 hrs by MTT assay. The note with it: read-out: Activity. Type of assay: functional. The gist of the method: as §2
The test system of assay [9] is ECV-304. The experiment in a line: Protection against H2O2-induced toxicity in human ECV304 cells assessed as proliferation rate pretreated for 24 hrs before H2O2 challenge measured after 12 hrs by MTT assay. In kind it is functional, cell-based. An outline of the steps:
as §2

The nature of assay [10]: Antiplatelet activity in rabbit platelet rich plasma assessed as inhibition rate of ADP-induced platelet aggregation at 400 uM after 5 mins by aggregometry. Type of assay: functional. The note with it: Oryctolagus cuniculus. The gist of the method:
as §1

Assay [11] relates to ECV-304. The assay can be described thus: Ratio of Ligustrazine EC50 to compound EC50 for protection against H2O2-induced toxicity in human ECV304 cells pretreated for 24 hrs before H2O2 challenge measured after 12 hrs by MTT assay.

In the case of `Cc1nc(C)c(COc2cccc(/C=C/C(=O)O)c2)nc1C`, the inhibition (in general, the share of the control response that was lost under treatment) at 200 µM in assay [1] was 57.2%. For the same molecule, in [2], the inhibition at 100 µM was 46.6%. In assay [3], the inhibition at 50 µM is 30%. Besides, the IC50 (as a rule, the concentration that gives 50% inhibition) in [4] was 161 µM. Further, the growth at 100 µM in assay [5] is 175%. Moreover, in assay [6], the growth at 50 µM is 473%. The growth at 25 µM in assay [7] stood at 378%. For the same molecule, the growth at 12.5 µM in assay [8] came to 306%. The EC50 (usually the concentration that produces a half-maximal response) in [9] came out at 20 µM. Further, the inhibition at 400 µM in assay [10] is 60.8%. Further, in [11], the “EC50 ratio (TMP/compound)” value was found to be 30.
`Cc1nc(C)c(COc2ccc(/C=C/C(=O)O)cc2)nc1C`: in [1], the inhibition at 200 µM was determined as 29%. Further, the inhibition at 100 µM in [2] is 13.4%. In addition, the inhibition at 50 µM in assay [3] is 18.8%. The IC50 in [4] came out at 1400 µM. Besides, the growth at 100 µM in assay [5] was found to be 46.6%. In addition, in [6], the growth at 50 µM amounted to 90.4%. Also, the growth at 25 µM in [7] was 2.01%. The growth at 12.5 µM in assay [8] is -55%. Further, the EC50 in assay [9] was 86 µM. Also, the inhibition at 400 µM in assay [10] stood at 27.6%.
Take `Cc1nc(C)c(COc2ccccc2/C=C/C(=O)O)nc1C`: the inhibition at 200 µM in assay [1] turned out to be 70.2%. In addition, the inhibition at 100 µM in assay [2] stood at 62.3%. Also, in assay [3], the inhibition at 50 µM was determined as 46.1%. Also, the IC50 in assay [4] turned out to be 54 µM. Further, in assay [5], the growth at 100 µM is -34.6%. The growth at 50 µM in [6] was determined as 237%. In addition, the growth at 25 µM in assay [7] was found to be 370%. In [8], the growth at 12.5 µM stood at 183%. Further, the EC50 in [9] came out at 499 µM. The inhibition at 400 µM in assay [10] came out at 76.8%.
